Tests used:
[1] = tested on: Human immunodeficiency virus 1; experiment: Antiviral activity against HIV-1 infected human MT-4 cells.; type: functional, organism-based; conditions: Human immunodeficiency virus 1, MT4
Outline: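 HTLV-1-transformed MT4 cells were infected with HIV-1 strain 3B at 100× the amount giving a 50% drop in cell growth. They were cultured 5 days with a range of compound concentrations. IC50 is the concentration restoring 50% of infected-cell growth (cytopathic effect) relative to uninfected MT4 controls.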

[2] = target: Human immunodeficiency virus type 1 reverse transcriptase (Human immunodeficiency virus 1, UniProt Q72547); experiment: Inhibitory activity against HIV-1 reverse transcriptase
Outline: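 Recombinant HIV RT at 1 nM was combined with 40 nM Eu-chelate-labeled biotinylated DNA primer/RNA template and 100 nM Cy5-dUTP. Reactions were started with enzyme.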

MT4 = experiment: Cell culture cytotoxicity against MT-4 cells.; type: functional, cell-based; conditions: Homo sapiens
Outline: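 MT4 cells were exposed to compound in parallel with the 5-day HIV-1 strain 3B cytopathic-effect assay. Compound-induced cytotoxicity is reported as the cell culture cytotoxicity IC50 (CCIC50).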

Compound | IC50 [1] | IC50 [2] | IC50 (MT4)
N#Cc1c(N)cccc1[S+]([O-])c1cccc(Br)c1 (stereo unspecified) | 0.08 µM | 4.8 µM | 
CCCCNc1cccc(S(=O)(=O)c2cc(C)cc(C)c2)c1C#N | > 12 µM |  | > 200 µM
Cc1cc(Cl)cc([S+]([O-])c2cccc(N)c2C#N)c1 (stereo unspecified) | 0.32 µM | 0.52 µM | > 200 µM
COc1cccc(S(=O)(=O)c2cccc(N)c2C#N)c1 | 0.9 µM | 0.6 µM | > 200 µM
Cc1ccc(S(=O)(=O)c2cccc(N)c2C#N)cc1 | 9.5 µM | 7.3 µM | > 200 µM
N#Cc1c(N)cccc1S(=O)(=O)c1cccc(C(F)(F)F)c1 | 3.5 µM | 5.3 µM | 197 µM
N#Cc1c(N)cccc1S(=O)(=O)c1ccccc1F | 3 µM | 5 µM | 57 µM
CCOc1cc(C)cc(S(=O)(=O)c2cccc(N)c2C#N)c1 | 0.06 µM |  | 9 µM
COc1ccc([S+]([O-])c2cccc(N)c2C#N)cc1 (stereo unspecified) | > 200 µM | > 20 µM | > 200 µM
N#Cc1c(N)cccc1S(=O)(=O)c1cccc(Br)c1 | 0.54 µM | 0.2 µM | > 200 µM
N#Cc1c(N)cccc1[S+]([O-])c1cc(Cl)ccc1Cl (stereo unspecified) | 9.85 µM | 6.2 µM | > 200 µM
Cc1ccc([S+]([O-])c2cccc(N)c2C#N)cc1 (stereo unspecified) | 49 µM | > 21 µM | > 200 µM
N#Cc1c(N)cccc1S(=O)(=O)c1cccc(F)c1 | 3 µM |  | > 200 µM
N#Cc1c(N)cccc1Sc1ccccc1 | 14.6 µM | 8.7 µM | 168 µM
CCCOc1cc(C)cc(S(=O)(=O)c2cccc(N)c2C#N)c1 | 0.06 µM |  | 11 µM
N#Cc1c(N)cccc1S(=O)(=O)c1cccc(Cl)c1 | 0.59 µM | 0.4 µM | > 200 µM
Cc1cc(C)cc(S(=O)(=O)c2cccc(F)c2C#N)c1 | 1.5 µM |  | > 200 µM
Cc1cc(C)cc(Sc2cccc(N)c2C#N)c1 | 0.43 µM | 1.1 µM | > 2 µM
N#Cc1ccccc1S(=O)(=O)c1cccc(N)c1C#N | 5.4 µM | 6 µM | > 200 µM
Nc1cccc(S(=O)(=O)c2ccccc2)c1 | > 50 µM |  | > 50 µM
Cc1cccc(Sc2cccc(N)c2C#N)c1 | 6.1 µM | 0.96 µM | 79 µM
N#Cc1cccc(S(=O)(=O)c2cccc(N)c2C#N)c1 | 2.4 µM | 1.8 µM | > 200 µM
N#Cc1ccc([S+]([O-])c2cccc(N)c2C#N)cc1 (stereo unspecified) | > 200 µM | > 23 µM | > 200 µM
Cc1cccc([S+]([O-])c2cccc(N)c2C#N)c1 (stereo unspecified) | 29.2 µM | 10 µM | > 200 µM

Compound | IC50 [1] | IC50 [2] | IC50 (MT4)
Cc1cc(O)cc(S(=O)(=O)c2cccc(N)c2C#N)c1 | 0.43 µM |  | 167 µM
N#Cc1cccc(Sc2cccc(N)c2C#N)c1 | 1.73 µM | 1.1 µM | 80 µM
COc1ccccc1Sc1cccc(N)c1C#N | 4.3 µM | 2.7 µM | > 200 µM
Cc1cc(Cl)cc(Sc2cccc(N)c2C#N)c1 | 1.76 µM | 1.7 µM | 16 µM
N#Cc1c(N)cccc1S(=O)(=O)c1ccc(Br)cc1 | 20 µM | > 14 µM | > 200 µM
N#Cc1c(N)cccc1Sc1cc(Cl)ccc1Cl | > 0.8 µM | 3.5 µM | 4.3 µM
COc1cc(Sc2cccc(N)c2C#N)cc(C(F)(F)F)c1 | 5.1 µM | 13 µM | 9 µM
N#Cc1c(N)cccc1Sc1cccc(N)c1 | 31.5 µM | > 23 µM | 168 µM
N#Cc1c(N)cccc1S(=O)(=O)c1ccccc1Br | 5 µM | 12 µM | 40 µM
N#Cc1c(N)cccc1S(=O)(=O)c1ccc2ccccc2c1 | 0.05 µM | 0.03 µM | > 200 µM
Cc1ccc(Sc2cccc(N)c2C#N)cc1 | 115 µM | 5.7 µM | > 200 µM
N#Cc1c(N)cccc1S(=O)(=O)c1ccc(Cl)cc1 | 3 µM |  | > 5 µM
N#Cc1c(N)cccc1Sc1cccc(F)c1 | 9.8 µM | 12 µM | 162 µM
Cc1ccccc1[S+]([O-])c1cccc(N)c1C#N (stereo unspecified) | 93 µM | > 21 µM | > 200 µM
COc1cc(C)cc(Sc2cccc(N)c2C#N)c1 | 2 µM | 0.14 µM | 10 µM
N#Cc1c(N)cccc1Sc1cccc(Br)c1 | 5.1 µM | 15 µM | 53 µM
N#Cc1ccccc1Sc1cccc(N)c1C#N | > 6.4 µM | 9.1 µM | 42 µM
N#Cc1c(N)cccc1Sc1cccc(C(F)(F)F)c1 | 12.8 µM | 7.1 µM | 34 µM
N#Cc1c(N)cccc1Sc1ccccc1Br | 30 µM | > 21 µM | 41 µM
N#Cc1c(N)cccc1S(=O)(=O)c1ccccc1Cl | 4.1 µM | 5.9 µM | > 200 µM
N#Cc1cccc([S+]([O-])c2cccc(N)c2C#N)c1 (stereo unspecified) | 14.2 µM | > 15 µM | > 200 µM
COc1cc(C)cc(S(=O)(=O)c2cccc(F)c2C#N)c1 | 51 µM |  | 8 µM
N#Cc1c(N)cccc1Sc1ccc(Cl)cc1 | > 32 µM | 12 µM | 113 µM
N#Cc1c(F)cccc1S(=O)(=O)c1cc(Cl)cc(Cl)c1 | 42 µM |  | 188 µM

Compound | IC50 [1] | IC50 [2] | IC50 (MT4)
COc1ccccc1S(=O)(=O)c1cccc(N)c1C#N | 0.6 µM | 1.4 µM | 146 µM
N#Cc1ccc(S(=O)(=O)c2cccc(N)c2C#N)cc1 | 80 µM | > 18 µM | > 200 µM
Cc1ccccc1S(=O)(=O)c1cccc(N)c1C#N | 2.3 µM | 4.5 µM | > 200 µM
COc1cccc([S+]([O-])c2cccc(N)c2C#N)c1 (stereo unspecified) | 16 µM | 19 µM | > 80 µM
N#Cc1c(N)cccc1S(=O)(=O)c1cc(Cl)ccc1Cl | 0.3 µM | 0.3 µM | > 200 µM
N#Cc1c(N)cccc1Sc1cccc(Cl)c1 | 7.4 µM | 16 µM | 53 µM
N#Cc1c(N)cccc1[S+]([O-])c1ccc(Br)cc1 (stereo unspecified) | 20.2 µM | > 21 µM | > 200 µM
N#Cc1c(N)cccc1Sc1ccccc1Cl | 4.1 µM | 7.2 µM | 33 µM
Cc1cc(C)cc(S(=O)(=O)c2cccc(NC3CCCCC3)c2C#N)c1 | > 200 µM |  | > 200 µM
O=[N+]([O-])c1ccccc1S(=O)(=O)c1ccccc1 | 2.2 µM | 16 µM | 
Cc1cc(C)cc([S+]([O-])c2cccc(N)c2C#N)c1 (stereo unspecified) | 0.34 µM | 0.5 µM | 200 µM
N#Cc1c(N)cccc1[S+]([O-])c1cccc(C(F)(F)F)c1 (stereo unspecified) | 40 µM | > 22 µM | 125 µM
COc1ccccc1[S+]([O-])c1cccc(N)c1C#N (stereo unspecified) | 4.8 µM | 12 µM | > 200 µM
O=[N+]([O-])c1ccccc1Sc1ccccc1[N+](=O)[O-] | 93.5 µM | > 20 µM | > 200 µM
N#Cc1ccccc1[S+]([O-])c1cccc(N)c1C#N (stereo unspecified) | 3.9 µM | 9.9 µM | > 200 µM
N#Cc1c(N)cccc1[S+]([O-])c1ccccc1Br (stereo unspecified) | 39.2 µM | > 19 µM | 168 µM
N#Cc1c(N)cccc1S(=O)(=O)c1ccccc1 | 2 µM | 6.9 µM | > 5 µM
COc1ccc(S(=O)(=O)c2cccc(N)c2C#N)cc1 | 25 µM | 13 µM | > 200 µM
COc1cc([S+]([O-])c2cccc(N)c2C#N)cc(C(F)(F)F)c1 (stereo unspecified) | 2.07 µM | 0.9 µM | 108 µM
N#Cc1ccc(Sc2cccc(N)c2C#N)cc1 | 43.8 µM | > 19 µM | > 200 µM
Cc1cccc(S(=O)(=O)c2cccc(N)c2C#N)c1 | 0.4 µM | 0.2 µM | 179 µM
COc1cccc(Sc2cccc(N)c2C#N)c1 | 6 µM | 1.5 µM | > 200 µM
CCCCOc1cc(C)cc(S(=O)(=O)c2cccc(N)c2C#N)c1 | 0.6 µM | 0.4 µM | > 2 µM
O=[N+]([O-])c1ccccc1S(=O)(=O)c1ccccc1[N+](=O)[O-] |  | 14 µM | 
